Measurements published in ChEMBL document CHEMBL1140049, “Bioisosteric replacement of the pyrazole 5-aryl moiety of N-(piperidin-1-yl)-5-(4-chlorophenyl)-1-(2,4-dichlorophenyl)-4-methyl-1H-pyrazole-3-carboxamide (SR141716A). A novel series of alkynylthiophenes as potent and selective cannabinoid-1 receptor antagonists” (J Med Chem, 2008).
Calls of active or inactive are those of the source. No cut-off for these calls is given here.

How the values were obtained:
Cannabinoid receptor 1 [1] = biological target: T1, Cannabinoid receptor 1 (Homo sapiens, UniProt P21554); experiment: Antagonist activity at human CB1 receptor expressed in HEK293 cells assessed as inhibition of Eu-GTP binding; format: cell-based
Cannabinoid receptor 1 [2] = biological target: T1, Cannabinoid receptor 1; experiment: biochemical; format: cell-based, HEK293
HEK293 = experiment: Selectivity ratio of IC50 for human CB2 receptor to human CB1 receptor expressed in HEK293 cells; format: cell-based
Cannabinoid receptor 2 = Cannabinoid receptor 2 (Homo sapiens, UniProt P34972); experiment: Displacement of [3H]CP-55940 from human CB2 receptor expressed in HEK293 cells; format: cell-based
Cannabinoid receptor 1 [3] = biological target: T1, Cannabinoid receptor 1; experiment: Agonist activity at human CB1 receptor expressed in HEK293 cells assessed as increase in [35S]gammaGTP binding relative to control; format: cell-based
Cannabinoid receptor 1 [4] = biological target: T1, Cannabinoid receptor 1; experiment: Antagonist activity at human CB1 receptor expressed in HEK293 cells assessed as effect on [35S]gammaGTP binding relative to control; format: cell-based
Mus musculus [5] = experiment: Decrease in body weight in DIO C57BL/6 mouse model at 10 mg/kg, po qd for 21 days
Cannabinoid receptor 1 [6] = biological target: T1, Cannabinoid receptor 1; experiment: Displacement of [3H]SR141716A from human CB1 receptor expressed in HEK293 cells; format: cell-based
Mus musculus [7] = experiment: Decrease in body weight in DIO C57BL/6 mouse model at 20 mg/kg, po qd for 21 days; format: functional, organism-based; set-up: dose 20 mg/kg
Mus musculus [8] = experiment: Suppression of appetite in orally dosed DIO C57BL/6 mouse model; format: functional, organism-based
Rattus norvegicus = experiment: Suppression of appetite in orally dosed spontaneously feeding Wistar rat model; format: functional, organism-based
In short: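 Male Wistar rats (210-270 g), singly housed on 12 h reversed light cycle over a week; single oral gavage of 3, 10 or 20 mg/kg or vehicle (20% DMSO/10% Tween-80/70% H2O) before lights off, chow supplied at 11 a.m.; food intake at 1, 2, 3, 6 h as cal per g body weight; n = 4-6.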

T1 sequence (P21554 whole entry): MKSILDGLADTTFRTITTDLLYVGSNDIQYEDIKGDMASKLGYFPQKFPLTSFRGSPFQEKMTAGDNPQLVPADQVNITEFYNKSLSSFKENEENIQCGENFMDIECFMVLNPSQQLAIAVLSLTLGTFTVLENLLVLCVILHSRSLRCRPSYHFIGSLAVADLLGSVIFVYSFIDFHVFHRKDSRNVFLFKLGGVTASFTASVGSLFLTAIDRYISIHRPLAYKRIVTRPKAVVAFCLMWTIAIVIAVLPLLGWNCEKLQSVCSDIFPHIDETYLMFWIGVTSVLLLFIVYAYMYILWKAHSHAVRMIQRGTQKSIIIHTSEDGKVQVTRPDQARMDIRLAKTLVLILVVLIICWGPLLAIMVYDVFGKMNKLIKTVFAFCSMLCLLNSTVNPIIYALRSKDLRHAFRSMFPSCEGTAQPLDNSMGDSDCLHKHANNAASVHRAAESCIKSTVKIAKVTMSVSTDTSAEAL
Chain of Cannabinoid receptor 2 (P34972 whole entry): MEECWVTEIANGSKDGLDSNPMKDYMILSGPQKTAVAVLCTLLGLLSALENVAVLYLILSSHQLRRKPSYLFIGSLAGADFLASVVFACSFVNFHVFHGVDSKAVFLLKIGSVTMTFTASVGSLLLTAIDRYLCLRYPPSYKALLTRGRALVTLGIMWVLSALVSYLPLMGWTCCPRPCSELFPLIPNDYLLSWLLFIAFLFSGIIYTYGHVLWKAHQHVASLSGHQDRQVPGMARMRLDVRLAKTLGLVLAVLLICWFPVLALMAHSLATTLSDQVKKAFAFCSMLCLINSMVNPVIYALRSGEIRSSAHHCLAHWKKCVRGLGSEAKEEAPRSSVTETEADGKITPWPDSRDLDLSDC

Row | Compound | EC50 (Cannabinoid receptor 1 [1]) [µM] | IC50 (Cannabinoid receptor 1 [2]) [µM] | IC50 (Cannabinoid receptor 2) [µM] | Activity (Cannabinoid receptor 1 [3]) | Activity (Cannabinoid receptor 1 [4]) | IC50 (Cannabinoid receptor 1 [6]) [µM] | Ratio IC50 (HEK293) | Activity (Mus musculus [5]) | Activity (Mus musculus [7]) | Activity (Mus musculus [8]) | Activity (Rattus norvegicus)
1 | CCc1c(C(=O)NN2CCCCC2)nn(-c2ccc(Cl)cc2Cl)c1-c1ccc(C#CCC(C)C)s1 | 0.023 | 0.0051 | 1.21 |  |  |  | 236 |  |  |  | 
2 | Cc1c(C(=O)NN2CCCCC2)nn(-c2ccc(Cl)cc2Cl)c1-c1ccc(C#CC2CCCCC2)s1 | 0.442 | 0.0073 | 1.58 | Active |  |  | 216 |  |  |  | 
3 | Cc1c(C(=O)NN2CC3CCCC3C2)nn(-c2ccc(Cl)cc2Cl)c1-c1ccc(C#CC2CCCCC2)s1 (stereo not given) | 0.294 | 0.0078 | 1.73 | Active |  |  | 221 |  |  |  | 
4 | CCCCC#Cc1ccc(-c2c(C)c(C(=O)NCCCCCC)nn2-c2ccc(Cl)cc2Cl)s1 | 0.074 | 0.0026 | 0.261 | Active |  |  | 100 |  |  |  | 
5 | CCC#Cc1ccc(-c2c(C)c(C(=O)NN3CC4CCCC4C3)nn2-c2ccc(Cl)cc2Cl)s1 (stereo not given) | 0.0355 | 0.0283 | 0.921 |  | Active |  | 33 |  |  |  | 
6 | CCC/C=C/c1ccc(-c2c(C)c(C(=O)NN3CC4CCCC4C3)nn2-c2ccc(Cl)cc2Cl)s1 (stereo not given) | 0.0714 | 0.0275 | 5.41 |  |  |  | 197 |  |  |  | 
7 | CCC/C=C/c1ccc(-c2c(C)c(C(=O)NN3CCCCC3)nn2-c2ccc(Cl)cc2Cl)s1 | 0.146 | 0.0216 | 3.84 |  |  |  | 178 |  |  |  | 
8 | CCCCCc1ccc(-c2c(C)c(C(=O)NN3CC4CCCC4C3)nn2-c2ccc(Cl)cc2Cl)s1 (stereo not given) | 0.048 | 0.0206 | 3.66 |  |  |  | 178 |  |  |  | 
9 | Cc1c(C(=O)NN2CCCCC2)nn(-c2ccc(Cl)cc2Cl)c1-c1ccc(Cl)cc1 |  |  |  |  |  |  |  | Active |  |  | 
10 | CCCCC#Cc1ccc(-c2c(C)c(C(=O)NN3CC4CCCC4C3)nn2-c2ccc(Cl)cc2Cl)s1 (stereo not given) | 0.0057 | 0.0013 | 0.158 | Active |  |  | 122 |  |  |  | 
11 | CCCCCc1ccc(-c2c(C)c(C(=O)NN3CCCCC3)nn2-c2ccc(Cl)cc2Cl)s1 | 0.0759 | 0.0579 | 6.35 |  |  |  | 109 |  |  |  | 
12 | CCCCC#Cc1ccc(-c2c(C)c(C(=O)NN3CCCCC3)nn2-c2ccc(Cl)cc2Cl)s1 | 0.0079 | 0.0014 | 0.311 | Active |  |  | 222 |  |  |  | 
13 | Cc1c(C(=O)NN2CCCCCC2)nn(-c2ccc(Cl)cc2Cl)c1-c1ccc(Br)s1 | 0.0649 | 0.0407 | 0.705 |  |  |  | 17 |  |  |  | 
14 | Cc1c(C(=O)NN2CCCCC2)nn(-c2ccc(Cl)cc2Cl)c1-c1ccc(Br)s1 | 0.0682 | 0.0358 | 0.895 |  |  |  | 25 |  |  |  | 
15 | CCCC#Cc1ccc(-c2c(C)c(C(=O)NN3CC4CCCC4C3)nn2-c2ccc(Cl)cc2Cl)s1 (stereo not given) | 0.0192 | 0.0079 | 0.785 |  | Active |  | 99 |  |  |  | 
16 | Cc1c(C(=O)NN2CC3CCCC3C2)nn(-c2ccc(Cl)cc2Cl)c1-c1ccc(C#CC2CCCC2)s1 (stereo not given) | 0.0993 | 0.0105 | 0.902 | Active |  |  | 86 |  |  |  | 
17 | Cc1c(C(=O)NN2CCCCC2)nn(-c2ccc(Cl)cc2Cl)c1-c1ccc(C#CC2CCCC2)s1 | 0.0245 | 0.0071 | 1.81 | Active |  |  | 255 |  |  |  | 
18 | CCCCC#Cc1ccc(-c2c(C)c(C(=O)NC3CCCCC3)nn2-c2ccc(Cl)cc2Cl)s1 | 0.0439 | 0.0021 | 0.278 | Active |  |  | 133 |  |  |  | 
19 | Cc1c(C(=O)NN2CC3CCCC3C2)nn(-c2ccc(Cl)cc2Cl)c1-c1ccc(C#CC2CC2)s1 (stereo not given) | 0.105 | 0.021 | 5.72 |  | Active |  | 272 |  |  |  | 
20 | Cc1c(C(=O)NN2CCCCC2)nn(-c2ccc(Cl)cc2Cl)c1-c1ccc(C#CCCc2ccccc2)s1 | 0.0204 | 0.0061 | 1.75 | Active |  |  | 285 |  |  |  | 
21 | Cc1c(C(=O)NN2CCCCCC2)nn(-c2ccc(Cl)cc2Cl)c1-c1ccc(Cl)s1 | 0.134 | 0.159 | 2.16 |  |  |  | 14 |  |  |  | 
22 | Cc1c(C(=O)NN2CCCCC2)nn(-c2ccc(Cl)cc2Cl)c1-c1ccc(C#CCOc2ccccc2)s1 | 0.0187 | 0.043 | 7.03 |  | Active |  | 164 |  |  |  | 
23 | CCCC#Cc1ccc(-c2c(CC)c(C(=O)NN3CCCCCC3)nn2-c2ccc(Cl)cc2Cl)s1 | 0.0165 | 0.0089 | 0.31 |  |  | 0.0012 | 34 |  |  |  | 
24 | Cc1c(C(=O)NN2CCCCC2)nn(-c2ccc(Cl)cc2Cl)c1-c1ccc(Cl)s1 | 0.147 | 0.0502 | 1.29 |  |  |  | 26 |  |  |  | 
25 | CCCCC#Cc1ccc(-c2c(C)c(C(=O)NCCCC)nn2-c2ccc(Cl)cc2Cl)s1 | 0.0298 | 0.003 | 0.638 | Active |  |  | 213 |  |  |  | 
26 | Cc1c(C(=O)NN2CC3CCCC3C2)nn(-c2ccc(Cl)cc2Cl)c1-c1ccc(C#CC(C)(C)C)s1 (stereo not given) | 0.158 | 0.0217 | 1.16 | Active |  |  | 53 |  |  |  | 

Further lines, with some results ahead:

Row | EC50 (Cannabinoid receptor 1 [1]) [µM] | IC50 (Cannabinoid receptor 1 [2]) [µM] | IC50 (Cannabinoid receptor 2) [µM] | Activity (Cannabinoid receptor 1 [3]) | Activity (Cannabinoid receptor 1 [4]) | IC50 (Cannabinoid receptor 1 [6]) [µM] | Compound | Ratio IC50 (HEK293) | Activity (Mus musculus [5]) | Activity (Mus musculus [7]) | Activity (Mus musculus [8]) | Activity (Rattus norvegicus)
27 | 0.39 | 0.0824 | 7.18 |  |  |  | Cc1c(C(=O)NN2CCCCC2)nn(-c2ccc(Cl)cc2Cl)c1-c1ccc(C#CCNC(C)C)s1 | 87 |  |  |  | 
28 | 0.349 | 0.124 | 1.27 |  |  |  | Cc1c(C(=O)NN2CCCCC2)nn(-c2ccc(Cl)cc2Cl)c1-c1ccc(C#CCN(C)C)s1 | 10 |  |  |  | 
29 | 0.0138 | 0.0061 | 0.92 |  |  | 0.0012 | CCCC#Cc1ccc(-c2c(CC)c(C(=O)NN3CCCCC3)nn2-c2ccc(Cl)cc2Cl)s1 | 151 |  | Active | Dose-dependent effect | Dose-dependent effect
30 | 0.0048 | 0.0017 | 0.564 | Active |  |  | CCCCC#Cc1ccc(-c2c(C)c(C(=O)NN3CCCCCC3)nn2-c2ccc(Cl)cc2Cl)s1 | 332 |  |  |  | 
31 | 0.0514 | 0.0654 | 4.33 |  | Active |  | CCC#Cc1ccc(-c2c(C)c(C(=O)NN3CCCCC3)nn2-c2ccc(Cl)cc2Cl)s1 | 66 |  |  |  | 
32 | 0.0287 | 0.0139 | 2.21 |  | Active | 0.0012 | CCCC#Cc1ccc(-c2c(C)c(C(=O)NN3CCCCC3)nn2-c2ccc(Cl)cc2Cl)s1 | 159 |  |  |  | 
33 | 0.143 | 0.0653 | 2.74 |  |  |  | COCC#Cc1ccc(-c2c(C)c(C(=O)NN3CCCCC3)nn2-c2ccc(Cl)cc2Cl)s1 | 42 |  |  |  | 
34 | 0.0729 | 0.0604 | 4.23 |  | Active |  | Cc1c(C(=O)NN2CCCCC2)nn(-c2ccc(Cl)cc2Cl)c1-c1ccc(C#CC2CC2)s1 | 70 |  |  |  | 
35 | 0.0289 | 0.0327 | 1.9 | Active |  |  | Cc1c(C(=O)NN2CCCCC2)nn(-c2ccc(Cl)cc2Cl)c1-c1ccc(C#CC(C)(C)C)s1 | 59 |  |  |  | 
36 | 0.0121 | 0.0023 | 0.386 | Active |  | 0.0012 | Cc1c(C(=O)NN2CCCCC2)nn(-c2ccc(Cl)cc2Cl)c1-c1ccc(C#CCC(C)C)s1 | 168 |  |  |  | 
37 | 0.0364 | 0.0242 | 1.06 |  | Active |  | CCC#Cc1ccc(-c2c(C)c(C(=O)NN3CCCCCC3)nn2-c2ccc(Cl)cc2Cl)s1 | 44 |  |  |  | 
38 | 0.0146 | 0.0049 | 0.688 | Active |  | 0.0012 | Cc1c(C(=O)NN2CCCCCC2)nn(-c2ccc(Cl)cc2Cl)c1-c1ccc(C#CCC(C)C)s1 | 139 |  |  |  | 
39 | 0.0255 | 0.0127 | 0.986 |  |  |  | CCOCC#Cc1ccc(-c2c(C)c(C(=O)NN3CCCCC3)nn2-c2ccc(Cl)cc2Cl)s1 | 78 |  |  |  | 
40 | 0.0141 | 0.007 | 1.5 |  | Active | 0.0012 | CCCC#Cc1ccc(-c2c(C)c(C(=O)NN3CCCCCC3)nn2-c2ccc(Cl)cc2Cl)s1 | 214 |  |  |  | 
41 | 0.0574 | 0.0232 | 1.76 | Active |  |  | Cc1c(C(=O)NN2CCCCC2)nn(-c2ccc(Cl)cc2Cl)c1-c1ccc(C#CCOC(C)C)s1 | 76 |  |  |  | 
